Ten compounds from article PMC11492202 (RSC Advances, 2024) can be followed below.

Experiment [1] has as its system Escherichia coli. Nature of the experiment: Antibacterial disc diffusion assay. The experiment is classed as cell-based. As to conditions: 37 °C, 24 hours. In short, it runs like this:
(§1)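 Organisms grown overnight in nutrient broth, adjusted to 0.5 McFarland turbidity and spread evenly on Mueller-Hinton agar with sterile cotton brushes. Sterile 4 mm paper discs were impregnated with test compound and placed on the inoculated plates. Rifampin served as the positive control and DMSO as the negative control. Plates were incubated at 37 °C for 24 h, and inhibition zones were measured in mm.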
On the technique in general: Agar diffusion results depend on both activity and mobility in agar.

Experiment [2] has as its system Bacillus subtilis. As to the kind of experiment: Antibacterial disc diffusion assay. Type of experiment: cell-based. Particulars: 37 °C, 24 hours. In short, it runs like this: as §1
Experiment [3] deals with α-amylase. Nature of the experiment: In vitro α-amylase inhibition assay. The experiment is classed as biochemical. As to conditions: read-out: α-Amylase inhibition IC50 ± SEM; starch substrate, pH 6.9.
For experiment [4], the target named is Proteinase K (Parengyodontium album, UniProt P06873). As to the kind of experiment: In vitro proteinase K inhibition assay. The experiment is classed as biochemical, Tritirachium album Limber.
Proteinase K, sequence (P06873 106-384): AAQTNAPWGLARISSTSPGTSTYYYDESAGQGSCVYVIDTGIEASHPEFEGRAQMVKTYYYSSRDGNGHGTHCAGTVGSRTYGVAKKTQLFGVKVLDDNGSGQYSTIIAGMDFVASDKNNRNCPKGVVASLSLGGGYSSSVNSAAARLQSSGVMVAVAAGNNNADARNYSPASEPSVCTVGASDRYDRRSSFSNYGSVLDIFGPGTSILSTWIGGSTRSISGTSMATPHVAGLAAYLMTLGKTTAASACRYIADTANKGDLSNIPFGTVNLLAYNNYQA

In general, IC50 refers to the midpoint of a concentration-inhibition curve.

Regarding `O=C(NC(=S)Nc1nc(-c2ccccc2)cc(-c2ccc(Br)cc2)n1)c1ccccc1` [6a, N-((4-(4-Bromophenyl)-6-phenylpyrimidin-2-yl)carbamothioyl) benzamide], the “Antibacterial zone of inhibition” value is reported as 7 mm in experiment [1] and 8 mm in experiment [2]. In addition, the concentration for half-maximal inhibition (IC50) in experiment [3] was found to be 1.676 ± 0.014 µM.
Regarding `COc1ccc(C(=O)NC(=S)Nc2nc(-c3ccccc3)cc(-c3ccc(Cl)cc3)n2)cc1OC` [6b, N-((4-(4-Chlorophenyl)-6-phenylpyrimidin-2-yl)carbamothioyl)-3,4-dimethoxybenzamide], the “Antibacterial zone of inhibition” value stood at 6 mm in experiment [1] and 9 mm in experiment [2]. Further, the IC50 worked out at 1.81 ± 0.086 µM in experiment [4] and 1.612 ± 0.004 µM in experiment [3].
Take `Cc1ccc(-c2cc(-c3ccccc3)nc(NC(=S)NC(=O)c3ccccc3)n2)cc1` [6c, N-((4-Phenyl-6-(p-tolyl)pyrimidin-2-yl)carbamothioyl)benzamide]: the “Antibacterial zone of inhibition” value in experiment [1] came out at 7 mm; in experiment [2] it was 8 mm. Further, the IC50 was 1.83 ± 0.062 µM in experiment [4] and 1.55 ± 0.024 µM in experiment [3].
As to `Cc1ccc(-c2cc(-c3ccc(F)cc3)nc(NC(=S)NC(=O)c3ccccc3)n2)cc1` [6d, N-((4-(4-Fluorophenyl)-6-(p-tolyl)pyrimidin-2-yl)carbamothioyl)benzamide], the “Antibacterial zone of inhibition” value was found to be 8 mm in experiment [1] and 9 mm in experiment [2]. For the same compound, the IC50 in experiment [3] was 1.55 ± 0.023 µM.
The like results for `O=C(NC(=S)Nc1nc(-c2ccccc2)cc(-c2ccc(F)cc2)n1)c1ccccc1` [6e, N-((4-(4-Fluorophenyl)-6-phenylpyrimidin-2-yl)carbamothioyl)benzamide] were, in that order, 6 mm, 7 mm and 1.662 ± 0.01 µM.
Regarding `Cc1ccccc1C(=O)NC(=S)Nc1nc(-c2ccccc2)cc(-c2ccc(Cl)cc2)n1` [6f, N-((4-(4-Chlorophenyl)-6-phenylpyrimidin-2-yl)carbamothioyl)-2 methylbenzamide], the results for the “Antibacterial zone of inhibition” value in experiment [1] and in experiment [2] were 7 mm and 6 mm, respectively. In addition, the values for the IC50 in experiment [4] and in experiment [3] were 1.79 ± 0.08 µM and 1.664 ± 0.01 µM, respectively.
On to `O=C(NC(=S)Nc1nc(-c2ccccc2)cc(-c2ccc(Cl)cc2)n1)c1cccc2ccccc12` [6h, N-((4-(4-Chlorophenyl)-6-phenylpyrimidin-2-yl)carbamothioyl)-1-naphthamide], for which the “Antibacterial zone of inhibition” value is 6 mm in experiment [1] and 8 mm in experiment [2]. Besides, the 50% inhibitory concentration (IC50) in experiment [3] was found to be 1.601 ± 0.008 µM.
With `O=C(NC(=S)Nc1nc(-c2ccccc2)cc(-c2ccc(Cl)cc2)n1)C1CCCCC1` [6i, N-((4-(4-Chlorophenyl)-6-phenylpyrimidin-2-yl)carbamothioyl) cyclohexane carboxamide], the “Antibacterial zone of inhibition” value in experiment [1] is 7 mm; in experiment [2] it was 11 mm. In addition, in experiment [3], the IC50 was 1.52 ± 0.034 µM.
The like results for `Cc1ccc(C(=O)NC(=S)Nc2nc(-c3ccccc3)cc(-c3ccc(Cl)cc3)n2)cc1` [6j, N-((4-(4-Chlorophenyl)-6-phenylpyrimidin-2-yl)carbamothioyl)-4-methylbenzamide] were, in that order, 6 mm, 7 mm and 1.48 ± 0.051 µM.
As for `CO[C@H]1/C=C/O[C@@]2(C)Oc3c(C)c(O)c4c(O)c(c(/C=N/N5CCN(C)CC5)c(O)c4c3C2=O)NC(=O)/C(C)=C\C=C\[C@H](C)[C@H](O)[C@@H](C)[C@@H](O)[C@@H](C)[C@H](OC(C)=O)[C@@H]1C` [Rifampin, reference compound], the “Antibacterial zone of inhibition” value was 17 mm in experiment [1] and 26 mm in experiment [2].
